From ChEMBL document CHEMBL3804788, “The design of 8-hydroxyquinoline tetracyclic lactams as HIV-1 integrase strand transfer inhibitors” (Eur J Med Chem, 2016) come the findings set out here.

Converted amounts (≈) assume the structure as drawn.

The test system of data set [1] is Human immunodeficiency virus type 1 integrase (Human immunodeficiency virus 1), Q7ZJM1 [G140S,Q148H]. Description: Inhibition of pseudotype HIV1 integrase G140S/Q148H double mutant strand transfer activity in HIV1 infected human CIP4 cells assessed as ratio of IC50 for pseudotype HIV1 integrase G140S/Q148H double mutant strand transfer activity to IC50 for pseudotype HIV1 integrase strand transfer activity after 2 days by luciferase reporter gene assay. Format: cell-based. (In general: In a reporter assay the amount or activity of a reporter protein is the signal.)

Data set [2] has as its system Human immunodeficiency virus type 1 integrase (Human immunodeficiency virus 1), Q7ZJM1 [Q148K]. The data set can be described thus: Inhibition of pseudotype HIV1 integrase Q148K mutant strand transfer activity in HIV1 infected human CIP4 cells assessed as ratio of IC50 for pseudotype HIV1 integrase Q148K mutant strand transfer activity to IC50 for pseudotype HIV1 integrase strand transfer activity after 2 days by luciferase reporter gene assay. Format: cell-based.

Data set [3] can be described thus: Cytotoxicity against human CIP4 cells. Format: cell-based.
Data set [4] relates to Rattus norvegicus. The data set can be described thus: Total clearance in Sprague-Dawley rat at 1 mg/kg, iv or 5 mg/kg, po after 24 hrs by LC-MS/MS analysis relative to hepatic blood flow. Format: ADME, organism-based, Liver. Particulars: in vivo.
The nature of data set [5]: Half life in iv or po dosed beagle dog by LC-MS/MS analysis. It counts as ADME, organism-based, Canis lupus familiaris. Particulars: in vivo.
A short description of data set [6]: Intrinsic aqueous solubility of compound by chemiluminescent nitrogen detection method. It counts as physicochemical. The note with it: buffer.
A short description of data set [7]: Total clearance in Sprague-Dawley rat at 1 mg/kg, iv or 5 mg/kg, po after 24 hrs by LC-MS/MS analysis. It counts as ADME, organism-based. The note with it: in vivo.
Data set [8] has as its system Canis familiaris. Description: Total clearance in iv or po dosed beagle dog after 24 hrs by LC-MS/MS analysis relative to hepatic blood flow. It counts as ADME, organism-based, Canis lupus familiaris, Liver. The note with it: in vivo.
Data set [9] is described as follows: Oral bioavailability in beagle dog after 24 hrs by LC-MS/MS analysis. Particulars: in vivo. Format: ADME, organism-based, Canis lupus familiaris.
Data set [10] can be described thus: Half life in Sprague-Dawley rat at 1 mg/kg, iv or 5 mg/kg, po by LC-MS/MS analysis. It counts as ADME, organism-based. Particulars: in vivo.
Data set [11] can be described thus: Total clearance in iv or po dosed beagle dog after 24 hrs by LC-MS/MS analysis. The note with it: in vivo. Format: ADME, organism-based, Canis lupus familiaris.
A short description of data set [12]: Oral bioavailability in Sprague-Dawley rat at 5 mg/kg after 24 hrs by LC-MS/MS analysis. It counts as ADME, organism-based. Particulars: in vivo.
Data set [13] can be described thus: Apparent permeability of compound. Format: physicochemical. The note with it: not told.
The target in data set [14] is Human immunodeficiency virus type 1 integrase (Human immunodeficiency virus 1) (UniProt Q7ZJM1). The data set can be described thus: Ratio of IC50 for pseudotype HIV1 integrase strand transfer activity in presence of 40% human serum albumin to IC50 for pseudotype HIV1 integrase strand transfer activity. Put shortly: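 Single-round assay with a self-inactivating pseudotyped HIV (PHIV) lentiviral luciferase vector. CIP4 cells (2 × 10^4/well) were infected with enough PHIV to give about 50,000 relative light units. Cells were incubated 2 days with compound at varying concentrations, with or without 40% human serum albumin. Infection was read as luciferase luminescence (Steady-Glo). Serum shift is the IC50 with albumin divided by the IC50 without.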

The term CC50 denotes the concentration giving 50% cytotoxicity. Low values mean greater toxicity to the cells, high ones lower toxicity to the cells. With `NC(=O)c1c2c(c(O)c3ncc(Cc4cccc(Cl)c4F)cc13)C(=O)N1CCC[C@H]1C2`, the Ratio IC50 in data set [1] turned out to be 2.6; in data set [2], 0.6. The compound further yielded a CC50 in data set [3] of 36.8 µM.

Broadly, the half-life is how long it takes for the measured level to halve. High values mean slow decline, low ones rapid decline. The solubility is the concentration that dissolves in the medium under given conditions. Higher therefore signals a readily soluble substance. The bioavailability is dose-corrected exposure relative to a reference, in per cent. Usually Papp stands for a coefficient for how fast a substance crosses the barrier. As to `NC(=O)c1c2c(c(O)c3ncc(Cc4cccc(Cl)c4F)cc13)C(=O)N1CCCC[C@H]21`, the CL in data set [4] was 2%; in [8] it was 5%. In addition, the results for the Ratio IC50 in data set [1] and in [2] were 2.8 and 1.4, respectively. Further, the results for the half-life in data set [5] and in data set [10] were 11.8 h and 7.2 h, respectively. Besides, the solubility in data set [6] was determined as 25 µM (≈ 11 µg/mL). In addition, the clearance in data set [7] was found to be 1.4 mL/min/kg; in data set [11], 2.8 mL/min/kg. For the same compound, the bioavailability in data set [9] is 14%; in data set [12] it was 2%. Also, half-maximal cytotoxicity in [3] (CC50) was put at 24.4 µM. For the same compound, the Papp in [13] was 6 ×10⁻⁶ cm/s.

Turning to `N#Cc1c2c(c(O)c3ncc(Cc4cccc(Cl)c4F)cc13)C(=O)N1CCCN1C2`, the Ratio IC50 came out at 188 in data set [14], 8 in data set [1] and 1.3 in [2].

Consider `N#Cc1c2c(c(O)c3ncc(Cc4cccc(Cl)c4F)cc13)C(=O)N1CCC[C@H]1C2`, for which the Ratio IC50 in data set [1] was 2.8; in data set [2], 1.4. It took 50 µM to reach half-maximal cytotoxicity in data set [3] (CC50).

On to `N#Cc1c2c(c(O)c3ncc(Cc4cccc(Cl)c4F)cc13)C(=O)N1CCCC[C@@H]21`, for which the Ratio IC50 in [1] was 93; in [2], 17. Also, it took 3.36 µM to reach half-maximal cytotoxicity in data set [3] (CC50).

For `N#Cc1c2c(c(O)c3ncc(Cc4cccc(Cl)c4F)cc13)C(=O)N1CCCC[C@H]21`, the values for the Ratio IC50 in data set [1] and in data set [2] were 17 and 8.8, respectively. This compound returned a cytotoxic concentration (CC50) in data set [3] of 7.05 µM.

As for `O=C(NCc1ccc(F)cc1)c1cn2c(c(O)c1=O)C(=O)N1CCCO[C@H]1C2`, in [2], the Ratio IC50 came to 2.4.

`O=C1c2c(cc3cc(Cc4cccc(Cl)c4F)cnc3c2O)CN2CCCN12`: the Ratio IC50 in [14] was 9; in data set [1], 2.3; in data set [2], 0.4.

Regarding `NC(=O)c1c2c(c(O)c3ncc(Cc4cccc(Cl)c4F)cc13)C(=O)N1CCCC[C@@H]21`, the results for the Ratio IC50 in data set [1] and in data set [2] were 3.7 and 0.1, respectively. The compound further yielded a CC50 in data set [3] of 5.18 µM.

Consider `N#Cc1c2c(c(O)c3ncc(Cc4cccc(Cl)c4F)cc13)C(=O)N1CCC[C@@H]21`, for which the Ratio IC50 in data set [1] is 131; in data set [2] it was 31. The compound also showed a CC50 in data set [3] of 1.83 µM.

For `N#Cc1c2c(c(O)c3ncc(Cc4cccc(Cl)c4F)cc13)C(=O)N1CCC[C@@H]1C2`, the Ratio IC50 in data set [1] came out at 1.5; in [2], 0.8. For the same compound, half-maximal cytotoxicity in [3] (CC50) was put at 12.8 µM.

As to `NC(=O)c1c2c(c(O)c3ncc(Cc4cccc(Cl)c4F)cc13)C(=O)N1CCC[C@@H]1C2`, the Ratio IC50 was 0.4 in data set [1] and 0.6 in data set [2]. This compound registered a CC50 in data set [3] of 21.1 µM.

With `N#Cc1c2c(c(O)c3ncc(Cc4cccc(Cl)c4F)cc13)C(=O)N1CCC[C@H]21`, the values for the Ratio IC50 in [1] and in [2] were 456 and 216, respectively. This compound also returned a CC50 in data set [3] of 7.27 µM.

In the case of `Cn1c(=O)c(C(=O)NCCO)c(O)c2ncc(Cc3ccc(F)cc3)cc21`, the Ratio IC50 in data set [2] was 40.
